Measured values from BindingDB's records for doi:10.1021/jm051126f (The Ohio State University, 2006).

Molecular target: T1, Aromatase (Homo sapiens, UniProt P11511)
T1 sequence (P11511 whole entry): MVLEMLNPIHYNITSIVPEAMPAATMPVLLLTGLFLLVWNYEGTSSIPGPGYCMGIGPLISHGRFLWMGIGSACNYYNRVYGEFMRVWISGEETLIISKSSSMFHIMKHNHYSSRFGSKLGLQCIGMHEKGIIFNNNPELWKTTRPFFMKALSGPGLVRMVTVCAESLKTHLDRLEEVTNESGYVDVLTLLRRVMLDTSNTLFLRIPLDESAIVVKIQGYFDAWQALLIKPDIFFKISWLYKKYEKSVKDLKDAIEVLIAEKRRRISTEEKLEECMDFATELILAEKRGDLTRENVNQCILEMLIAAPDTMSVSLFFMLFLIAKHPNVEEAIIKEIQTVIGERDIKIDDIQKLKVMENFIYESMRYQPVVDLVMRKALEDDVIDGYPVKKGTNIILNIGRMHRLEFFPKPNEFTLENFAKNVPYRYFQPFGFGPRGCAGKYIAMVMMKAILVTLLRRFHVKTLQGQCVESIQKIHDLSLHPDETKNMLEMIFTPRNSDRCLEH
Experiment: Inhibition of CYP450 aromatase activity in SK-BR-3 cells
In short: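 Tritium water release assay in intact SK-BR-3 cells. Cells were treated 24 h with compound or 0.1% DMSO vehicle, then the medium was changed and cells were given 100 nM [1β-3H]-androstenedione for 3 h. Protein was precipitated with TCA and the medium chloroform- and charcoal-extracted. Released 3H2O was counted and expressed per million cells (DNA assay). IC50 came from nonlinear regression on five concentrations in triplicate.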

IC50 [µM] | SMILES
> 25 | COc1cc([N+](=O)[O-])ccc1NS(C)(=O)=O [N-(2-methoxy-4-nitrophenyl)methanesulfonamide]
> 25 | COc1cc([N+](=O)[O-])ccc1N(C)S(C)(=O)=O [N-methyl-N-(2-methoxy-4-nitrophenyl)methanesulfonamide]
